{
  "source": "ChEMBL document CHEMBL1152436",
  "about": "“Synthesis, biological evaluation, and three-dimensional in silico pharmacophore model for sigma(1) receptor ligands based on a series of substituted benzo[d]oxazol-2(3H)-one derivatives” (J Med Chem, 2009)",
  "key": {"[1]": {"molecular_target": "Sigma non-opioid intracellular receptor 1 (Rattus norvegicus, UniProt Q9R0C9)", "sequence (Q9R0C9 whole entry)": "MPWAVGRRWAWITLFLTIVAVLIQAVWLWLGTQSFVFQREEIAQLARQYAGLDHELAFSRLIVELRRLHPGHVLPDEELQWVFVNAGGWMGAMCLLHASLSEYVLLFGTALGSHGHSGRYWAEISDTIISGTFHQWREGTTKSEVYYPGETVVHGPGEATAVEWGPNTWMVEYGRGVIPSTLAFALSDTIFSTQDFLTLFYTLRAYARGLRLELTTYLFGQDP", "assay": "Displacement of [3H](+)-pentazocine from sigma1 receptor in rat liver membrane by liquid scintillation counting", "format": "cell membranes"}, "[2]": {"assay": "Displacement of [3H]DTG from sigma2 receptor in rat liver membrane by liquid scintillation counting", "format": "cell membranes", "summary_of_the_method": "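Rat liver homogenate (150 μg) incubated 120 min at room temperature with 3 nM [3H]DTG in 50 mM Tris-HCl pH 8.0. σ1 sites masked with 100 nM (+)-pentazocine; nonspecific binding with 10 μM haloperidol. At least 11 ligand concentrations, 0.1% final DMSO. Filtration on PEI-soaked GF/B filters. IC50 and nH from four-parameter fit, 2–4 determinations in duplicate, mean ± SEM.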"}},
  "note": "pKi: −log10 of the molar value.",
  "data": [
    {"smiles": "Cc1ccccc1CN1CCC(Cn2c(=O)oc3ccccc32)CC1", "values": [
      {"measurement": "pKi", "setting": "[1]", "result": 7.53}
    ]},
    {"smiles": "Cc1ccc(CN2CCC(Cn3c(=O)oc4ccccc43)CC2)cc1", "values": [
      {"measurement": "pKi", "setting": "[1]", "result": 8.51}
    ]},
    {"smiles": "Cc1ccc(CN(C)CCCn2c(=O)oc3ccccc32)cc1", "values": [
      {"measurement": "pKi", "setting": "[2]", "result": 6.00},
      {"measurement": "pKi", "setting": "[1]", "result": 6.06}
    ]},
    {"smiles": "COc1ccccc1CN(C)CCCn1c(=O)oc2ccccc21", "values": [
      {"measurement": "pKi", "setting": "[2]", "result": 6.72},
      {"measurement": "pKi", "setting": "[1]", "result": 5.71}
    ]},
    {"smiles": "COc1ccc(CN(C)CCCn2c(=O)oc3ccccc32)cc1", "values": [
      {"measurement": "pKi", "setting": "[2]", "result": 5.58},
      {"measurement": "pKi", "setting": "[1]", "result": 7.08}
    ]},
    {"smiles": "Cc1ccc(CN(C)CCCCn2c(=O)oc3ccccc32)cc1", "values": [
      {"measurement": "pKi", "setting": "[2]", "result": 7.64},
      {"measurement": "pKi", "setting": "[1]", "result": 7.01}
    ]},
    {"smiles": "CN(CCCn1c(=O)oc2ccccc21)Cc1ccccc1Cl", "values": [
      {"measurement": "pKi", "setting": "[2]", "result": 6.34},
      {"measurement": "pKi", "setting": "[1]", "result": 5.60}
    ]},
    {"smiles": "Cc1ccc(CN2CCC(C(=O)Nc3ccccc3)CC2)cc1", "values": [
      {"measurement": "pKi", "setting": "[1]", "result": 6.98}
    ]},
    {"smiles": "CN(CCCCn1c(=O)oc2ccccc21)Cc1ccccc1Cl", "values": [
      {"measurement": "pKi", "setting": "[2]", "result": 7.43},
      {"measurement": "pKi", "setting": "[1]", "result": 6.07}
    ]},
    {"smiles": "CN(CCCCn1c(=O)oc2ccccc21)Cc1ccc(Cl)cc1", "values": [
      {"measurement": "pKi", "setting": "[2]", "result": 7.44}
    ]},
    {"smiles": "CN(CCCCn1c(=O)oc2ccccc21)Cc1cccc(Cl)c1", "values": [
      {"measurement": "pKi", "setting": "[1]", "result": 6.52}
    ]},
    {"smiles": "O=C(Nc1ccccc1)C1CCN(Cc2ccccc2)CC1", "values": [
      {"measurement": "pKi", "setting": "[1]", "result": 7.32}
    ]},
    {"smiles": "CN(CCCn1c(=O)oc2ccccc21)Cc1cccc(Cl)c1", "values": [
      {"measurement": "pKi", "setting": "[2]", "result": 5.95},
      {"measurement": "pKi", "setting": "[1]", "result": 5.49}
    ]},
    {"smiles": "CN(CCCCn1c(=O)oc2ccccc21)Cc1ccccc1", "values": [
      {"measurement": "pKi", "setting": "[2]", "result": 6.92}
    ]},
    {"smiles": "COc1ccc(CN(C)CCCCn2c(=O)oc3ccccc32)cc1", "values": [
      {"measurement": "pKi", "setting": "[2]", "result": 7.68},
      {"measurement": "pKi", "setting": "[1]", "result": 7.68}
    ]},
    {"smiles": "O=C(Nc1ccccc1)C1CCN(Cc2ccc(Cl)cc2)CC1", "values": [
      {"measurement": "pKi", "setting": "[1]", "result": 7.35}
    ]},
    {"smiles": "COc1ccccc1CN(C)CCCCn1c(=O)oc2ccccc21", "values": [
      {"measurement": "pKi", "setting": "[1]", "result": 6.23}
    ]},
    {"smiles": "CN(CCCn1c(=O)oc2ccccc21)Cc1ccc(Cl)cc1", "values": [
      {"measurement": "pKi", "setting": "[2]", "result": 6.34}
    ]},
    {"smiles": "Cc1ccc(CN2CCC(C(=O)NCc3ccccc3)CC2)cc1", "values": [
      {"measurement": "pKi", "setting": "[1]", "result": 7.16}
    ]},
    {"smiles": "Cc1ccc(CN(C)CCCCn2c(=O)oc3ccccc32)c(C)c1", "values": [
      {"measurement": "pKi", "setting": "[2]", "result": 8.16},
      {"measurement": "pKi", "setting": "[1]", "result": 6.62}
    ]},
    {"smiles": "Cc1cccc(CN(C)CCCCn2c(=O)oc3ccccc32)c1", "values": [
      {"measurement": "pKi", "setting": "[2]", "result": 7.50},
      {"measurement": "pKi", "setting": "[1]", "result": 6.99}
    ]},
    {"smiles": "Cc1cccc(CN(C)CCCn2c(=O)oc3ccccc32)c1", "values": [
      {"measurement": "pKi", "setting": "[2]", "result": 5.57},
      {"measurement": "pKi", "setting": "[1]", "result": 5.74}
    ]},
    {"smiles": "CN(CCCn1c(=O)oc2ccccc21)Cc1ccccc1", "values": [
      {"measurement": "pKi", "setting": "[2]", "result": 5.95}
    ]},
    {"smiles": "Cc1ccccc1CN(C)CCCn1c(=O)oc2ccccc21", "values": [
      {"measurement": "pKi", "setting": "[2]", "result": 5.87},
      {"measurement": "pKi", "setting": "[1]", "result": 6.05}
    ]},
    {"smiles": "COc1cccc(CN(C)CCCn2c(=O)oc3ccccc32)c1", "values": [
      {"measurement": "pKi", "setting": "[2]", "result": 5.67},
      {"measurement": "pKi", "setting": "[1]", "result": 5.07}
    ]},
    {"smiles": "Cc1ccc(CN(C)CCCn2c(=O)oc3ccccc32)c(C)c1", "values": [
      {"measurement": "pKi", "setting": "[2]", "result": 5.69},
      {"measurement": "pKi", "setting": "[1]", "result": 5.74}
    ]},
    {"smiles": "COc1cccc(CN(C)CCCCn2c(=O)oc3ccccc32)c1", "values": [
      {"measurement": "pKi", "setting": "[2]", "result": 6.73},
      {"measurement": "pKi", "setting": "[1]", "result": 6.53}
    ]},
    {"smiles": "CC(C)=CCN1CC[C@]2(C)c3cc(O)ccc3C[C@H]1[C@H]2C", "note": "[(+)-PENTAZOCINE]", "values": [
      {"measurement": "pKi", "setting": "[2]", "result": 6.49}
    ]},
    {"smiles": "Cc1ccccc1NC(=N)Nc1ccccc1C", "note": "[DITOLYLGUANIDINE]", "values": [
      {"measurement": "pKi", "setting": "[2]", "result": 6.89}
    ]},
    {"smiles": "O=C(CCCN1CCC(O)(c2ccc(Cl)cc2)CC1)c1ccc(F)cc1", "note": "[HALOPERIDOL]", "values": [
      {"measurement": "pKi", "setting": "[2]", "result": 6.63}
    ]}
  ]
}
